Reference: ChEMBL document CHEMBL3045714, “Insect antifeedants from tropical plants: structures of dumnin and dumsenin” (2004)

Experiments:
Format in all cases: functional
Spodoptera frugiperda [1] = assay: Antifeedant activity against second-instar larvae of Spodoptera frugiperda (fall armyworm) assessed as concentration required for 50 % protection of host plant substrate after 48 hr by leaf disk assay
How it was run: (§1)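 Leaf disks (1 cm²) punched from glandless cotton cultivar, randomized, 12 per Petri dish on moistened filter paper; alternate disks treated on upper surface with 25 μL acetone or 0–100 μg sample in 25 μL acetone. Three larvae per dish, 22 °C, dark, 48 h; percent disk area eaten vs control scored visually. PC50/PC95 = ca. 50/95% protection; triplicate on separate occasions, mean.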

Pectinophora gossypiella [2] = assay: Antifeedant activity against second-instar larvae of Pectinophora gossypiella (pink bollworm) assessed as concentration required for 95 % protection of host plant substrate after 48 hr by leaf disk assay; how it was run: as §1
Pectinophora gossypiella [3] = assay: Antifeedant activity against second-instar larvae of Pectinophora gossypiella (pink bollworm) assessed as concentration required for 50 % protection of host plant substrate after 48 hr by leaf disk assay; how it was run: as §1
Spodoptera frugiperda [4] = assay: Antifeedant activity against second-instar larvae of Spodoptera frugiperda (fall armyworm) assessed as concentration required for 95 % protection of host plant substrate after 48 hr by leaf disk assay; how it was run: as §1

Structure (SMILES) | PC50 (Spodoptera frugiperda [1]) [µg/mL] | PC95 (Pectinophora gossypiella [2]) [µg/mL] | PC50 (Pectinophora gossypiella [3]) [µg/mL] | PC95 (Spodoptera frugiperda [4]) [µg/mL]
CC(=O)O[C@H]1[C@H](OC(C)=O)[C@@]2(C)C(=CC[C@@H]2c2ccoc2)[C@@]2(C)C(=O)C[C@H]3C(C)(C)O[C@]4(O)C(=O)CC[C@]34[C@@H]12 [DUMSENIN] | 1 | 8 | 2 | 4
CC(=O)O[C@H]1[C@H](OC(C)=O)[C@]2(C)[C@@H](c3ccoc3)C[C@@H]3O[C@@]32[C@@]2(C)[C@H](OC(=O)Cc3ccccc3)C[C@H]3C(C)(C)O[C@]4(O)C(=O)CC[C@]34[C@@H]12 [DUMNIN] |  | 16 | 1 | 
CC(=O)O[C@H]1[C@H](OC(C)=O)[C@]2(C)[C@@H](c3ccoc3)C[C@@H]3O[C@@]32[C@@]2(C)[C@H](OC(=O)CC(C)C)C[C@H]3C(C)(C)O[C@]4(O)C(=O)CC[C@]34[C@@H]12 [DUMSIN] |  | 8 | 1 | 
CC(=O)O[C@@H]1[C@@H]2[C@@]34CC(=O)C[C@@H]3OC(C)(C)[C@@H]4CC(=O)[C@@]2(C)[C@@]23O[C@@H]2C[C@H](c2ccoc2)[C@]3(C)[C@H]1OC(C)=O [ZUMSIN] | 2 | 8 | 1 | 16
